From ChEMBL document CHEMBL3526015, “Metabolism of the c-Fos/activator protein-1 inhibitor T-5224 by multiple human UDP-glucuronosyltransferase isoforms” (Drug Metab Dispos, 2011)

Legend:
[1] = molecular target: T1, UDP-glucuronosyltransferase 1A3 (Homo sapiens, UniProt P35503); assay: Drug level assessed as human UGT1A3-mediated compound formation from 5 to 50 uM T-5224 after 60 mins in presence of UDP-glucuronic acid by HPLC method; assay type: ADME; conditions: recombinant enzyme, 1 h
T1 sequence (P35503 whole entry): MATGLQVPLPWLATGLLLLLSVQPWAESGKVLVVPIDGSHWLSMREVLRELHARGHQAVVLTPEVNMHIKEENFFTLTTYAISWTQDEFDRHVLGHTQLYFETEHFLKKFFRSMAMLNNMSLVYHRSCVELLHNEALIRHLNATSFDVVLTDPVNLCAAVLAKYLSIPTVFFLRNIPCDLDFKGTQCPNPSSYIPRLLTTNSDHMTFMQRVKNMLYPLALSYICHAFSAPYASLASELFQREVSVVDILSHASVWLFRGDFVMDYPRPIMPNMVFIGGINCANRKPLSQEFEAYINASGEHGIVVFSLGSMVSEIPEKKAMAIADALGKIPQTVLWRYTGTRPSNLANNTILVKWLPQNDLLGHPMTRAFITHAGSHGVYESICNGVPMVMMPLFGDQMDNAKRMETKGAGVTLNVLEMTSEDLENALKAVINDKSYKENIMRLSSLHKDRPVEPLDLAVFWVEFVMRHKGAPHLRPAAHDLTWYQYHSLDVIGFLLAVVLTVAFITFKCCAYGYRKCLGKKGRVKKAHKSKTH
In short: (§1)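 Recombinant human UGT microsomes from baculovirus-infected insect cells, 0.1 mg protein/mL, in 50 mM Tris-HCl pH 7.5, 8 mM MgCl2, alamethicin. T-5224 in DMSO (2% v/v final). Preincubated 5 min at 37°C, started with 2 mM UDPGA, run 60 min at 37°C and stopped with acetonitrile. Glucuronides resolved by C18 HPLC with UV at 290 nm. Linearity was checked at 0.05–0.2 mg/mL protein and 10–60 min.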

[2] = Drug level in pooled human intestinal microsomes treated with 10 uM T-5224 assessed as compound formation after 10 mins by HPLC method; assay type: ADME, Intestine, Microsome
In short: (§2)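 Pooled human liver microsomes at 0.5 mg protein/mL, or pooled intestinal microsomes at 0.25 mg/mL, in 50 mM Tris-HCl pH 7.5, 8 mM MgCl2, alamethicin, with 2 mM UDPGA. T-5224 at 10 μM, 10 min at 37°C after 5 min preincubation; stopped with acetonitrile. HPLC with UV at 290 nm. Linearity was tested over 0.1–1.0 mg/mL protein and 5–30 min.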

[3] = molecular target: T2, UDP-glucuronosyltransferase 1A1 (Homo sapiens, UniProt P22309); assay: Drug level assessed as human UGT1A1-mediated compound formation from 5 to 50 uM T-5224 after 60 mins in presence of UDP-glucuronic acid using 0.05 to 0.2 mg/ml by HPLC method; assay type: ADME; conditions: recombinant enzyme, 1 h; in short: as §1
T2 sequence (P22309 whole entry): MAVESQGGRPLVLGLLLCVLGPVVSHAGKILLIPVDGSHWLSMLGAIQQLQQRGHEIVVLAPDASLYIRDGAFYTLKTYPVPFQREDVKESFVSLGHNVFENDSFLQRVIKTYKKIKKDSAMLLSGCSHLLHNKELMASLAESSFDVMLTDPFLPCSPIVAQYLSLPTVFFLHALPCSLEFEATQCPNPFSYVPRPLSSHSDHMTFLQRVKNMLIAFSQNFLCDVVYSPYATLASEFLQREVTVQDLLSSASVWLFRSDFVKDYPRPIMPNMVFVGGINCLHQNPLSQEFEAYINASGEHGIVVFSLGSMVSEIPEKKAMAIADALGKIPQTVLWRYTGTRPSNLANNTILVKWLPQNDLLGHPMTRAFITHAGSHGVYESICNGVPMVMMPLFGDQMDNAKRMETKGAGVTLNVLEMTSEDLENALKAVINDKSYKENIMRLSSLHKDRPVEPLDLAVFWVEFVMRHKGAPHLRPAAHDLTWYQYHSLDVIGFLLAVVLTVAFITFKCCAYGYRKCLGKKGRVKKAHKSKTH

[4] = Drug level in pooled human intestinal microsomes treated with 10 uM T-5224 assessed as compound formation after 5 to 30 mins by HPLC method; assay type: ADME, Intestine, Microsome; in short: as §2
[5] = molecular target: T1, UDP-glucuronosyltransferase 1A3; assay: Drug level assessed as human UGT1A3-mediated compound formation from 5 to 50 uM T-5224 after 60 mins in presence of UDP-glucuronic acid using 0.05 to 0.2 mg/ml by HPLC method; assay type: ADME; conditions: recombinant enzyme, 1 h; in short: as §1
Liver microsome [6] = assay: Drug level in pooled human liver microsomes treated with 10 uM T-5224 assessed as compound formation after 10 mins by HPLC method; assay type: ADME; in short: as §2
[7] = molecular target: T1, UDP-glucuronosyltransferase 1A3; assay: Drug level assessed as human UGT1A3-mediated compound formation from 5 to 50 uM T-5224 after 10 to 60 mins in presence of UDP-glucuronic acid by HPLC method; assay type: ADME; conditions: recombinant enzyme; in short: as §1
[8] = molecular target: T2, UDP-glucuronosyltransferase 1A1; assay: Drug level assessed as human UGT1A1-mediated compound formation from 5 to 50 uM T-5224 after 60 mins in presence of UDP-glucuronic acid by HPLC method; assay type: ADME; conditions: recombinant enzyme, 1 h; in short: as §1
Liver microsome [9] = assay: Drug level in pooled human liver microsomes treated with 10 uM T-5224 assessed as compound formation after 10 mins using 0.1 to 1.0 mg/ml microsomal protein content by HPLC method; assay type: ADME; in short: as §2
Liver microsome [10] = assay: Drug level in pooled human liver microsomes treated with 10 uM T-5224 assessed as compound formation after 5 to 30 mins by HPLC method; assay type: ADME; in short: as §2
Liver microsome [11] = assay: Drug level in pooled human liver microsomes treated with T-5224 assessed as compound formation in presence of UDPGA by LC-MS/MS method; assay type: ADME
[12] = Drug level in pooled human intestinal microsomes treated with 10 uM T-5224 assessed as compound formation after 10 mins using 0.1 to 1.0 mg/ml microsomal protein content by HPLC method; assay type: ADME, Intestine, Microsome; in short: as §2
[13] = molecular target: T2, UDP-glucuronosyltransferase 1A1; assay: Drug level assessed as human UGT1A1-mediated compound formation from 5 to 50 uM T-5224 after 10 to 60 mins in presence of UDP-glucuronic acid by HPLC method; assay type: ADME; conditions: recombinant enzyme; in short: as §1
[14] = substrate: O=C(O)CCc1cc(C(=O)c2ccc(OC3CCCC3)cc2O)ccc1OCc1ccc2c(O)noc2c1; assay: Drug metabolism assessed as human UGT1A1-mediated T-5224 acyl O-glucuronide formation after 10 to 60 mins in presence of UDP-glucuronic acid by HPLC method; assay type: ADME
In short: (§3)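 Recombinant human UGT1A1 from baculovirus-infected insect cells, 0.1 mg protein/mL, in 50 mM Tris-HCl pH 7.5 with 8 mM MgCl2 and alamethicin. T-5224 at 10–50 μM (2% DMSO final). After 5 min preincubation at 37°C, 2 mM UDPGA starts the reaction; 60 min at 37°C, stopped with acetonitrile. Glucuronides quantified by HPLC-UV at 290 nm, triplicate points. Substrate-inhibition fit gives Vmax, Km and Ksi. kcat = Vmax/E0, with UGT content taken from immunoblot.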

[15] = substrate: O=C(O)CCc1cc(C(=O)c2ccc(OC3CCCC3)cc2O)ccc1OCc1ccc2c(O)noc2c1; assay: Drug metabolism assessed as human UGT1A1-mediated T-5224 hydroxyl O-glucuronide formation after 10 to 60 mins in presence of UDP-glucuronic acid by HPLC method; assay type: ADME; in short: as §3
[16] = substrate: O=C(O)CCc1cc(C(=O)c2ccc(OC3CCCC3)cc2O)ccc1OCc1ccc2c(O)noc2c1; assay: Drug metabolism assessed as Kcat to Km ratio for human UGT1A1-mediated T-5224 hydroxyl O-glucuronide formation per mg protein after 10 to 60 mins in presence of UDP-glucuronic acid by HPLC method; assay type: ADME; in short: as §3
[17] = substrate: O=C(O)CCc1cc(C(=O)c2ccc(OC3CCCC3)cc2O)ccc1OCc1ccc2c(O)noc2c1; assay: Drug metabolism assessed as Kcat to Km ratio for human UGT1A1-mediated T-5224 acyl O-glucuronide formation per mg protein after 10 to 60 mins in presence of UDP-glucuronic acid by HPLC method; assay type: ADME; in short: as §3

Row | Molecule | Drug metabolism [1] | Drug metabolism [2] | Drug metabolism [3] | Drug metabolism [4] | Drug metabolism [5] | Drug metabolism (Liver microsome [6]) | Drug metabolism [7] | Drug metabolism [8] | Drug metabolism (Liver microsome [9]) | Drug metabolism (Liver microsome [10]) | Drug metabolism (Liver microsome [11]) | Drug metabolism [12] | Drug metabolism [13] | Km [14] [µM] | kcat [14] [s⁻¹] | Km [15] [µM] | kcat [15] [s⁻¹] | kcat/Km [16] [M⁻¹ s⁻¹] | kcat/Km [17] [M⁻¹ s⁻¹]
1 | O=C(CCc1cc(C(=O)c2ccc(OC3CCCC3)cc2O)ccc1OCc1ccc2c(O)noc2c1)O[C@@H]1O[C@H](C(=O)O)[C@@H](O)[C@H](O)[C@H]1O | metabolite_detected | metabolite_detected | Dose-dependent effect | Dose-dependent effect | Dose-dependent effect | metabolite_detected | Dose-dependent effect | metabolite_detected | Dose-dependent effect | Dose-dependent effect | metabolite_detected | Dose-dependent effect | Dose-dependent effect | – | – | – | – | – | –
2 | UDP-glucuronosyltransferase 1A1 (Homo sapiens) (protein) MAVESQGGRPLVLGLLLCVLGPVVSHAGKILLIPVDGSHWLSMLGAIQQLQQRGHEIVVLAPDASLYIRDGAFYTLKTYPVPFQREDVKESFVSLGHNVFENDSFLQRVIKTYKKIKKDSAMLLSGCSHLLHNKELMASLAESSFDVMLTDPFLPCSPIVAQYLSLPTVFFLHALPCSLEFEATQCPNPFSYVPRPLSSHSDHMTFLQRVKNMLIAFSQNFLCDVVYSPYATLASEFLQREVTVQDLLSSASVWLFRSDFVKDYPRPIMPNMVFVGGINCLHQNPLSQEFEAYINASGEHGIVVFSLGSMVSEIPEKKAMAIADALGKIPQTVLWRYTGTRPSNLANNTILVKWLPQNDLLGHPMTRAFITHAGSHGVYESICNGVPMVMMPLFGDQMDNAKRMETKGAGVTLNVLEMTSEDLENALKAVINDKSYKENIMRLSSLHKDRPVEPLDLAVFWVEFVMRHKGAPHLRPAAHDLTWYQYHSLDVIGFLLAVVLTVAFITFKCCAYGYRKCLGKKGRVKKAHKSKTH | – | – | – | – | – | – | – | – | – | – | – | – | – | 7.91 | 0.0072 | 5.56 | 0.00158 | 284 | 903
